Assay results taken from ChEMBL document CHEMBL1938337, “Discovery of novel, potent, and selective inhibitors of 3-phosphoinositide-dependent kinase (PDK1)” (J Med Chem, 2011).

Experiments:
[1] = biological target: Serine/threonine-protein kinase MARK1 (Homo sapiens, UniProt Q9P0L2); assay: Inhibition of MARK1
[2] = biological target: Serine/threonine-protein kinase mTOR (Homo sapiens, UniProt P42345); assay: Inhibition of GST-tagged mTOR assessed as phosphorylation at Thr46 in GFP-4E-BP1 substrate by TR-FRET assay
How it was run: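 GST-tagged mTOR (aa 1360-2549) at 1 nM, with 0.4 μM GFP-4E-BP1 and 40 μM ATP. Buffer: 50 mM Hepes pH 7.4, 10 mM MgCl2, 1 mM EGTA, 0.01% Tween-20, at about 22 °C. A terbium anti-phospho-Thr46 antibody was added at the end, and the read-out was TR-FRET. Duplicate data fitted by nonlinear regression. Concentrations are final.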

[3] = biological target: High affinity nerve growth factor receptor (Homo sapiens, UniProt P04629); assay: Inhibition of NTRK1 at 1 uM
[4] = Inhibition of recombinant GST-tagged P70S6K using 5FAM-KRSRTRTDSYSAGQ-COOH as substrate by fluorescence based assay
How it was run: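 GST-tagged P70S6K (a.a. 1-421) at 5 nM, 50 μM ATP, 5 μM 5FAM-peptide. Product separated from substrate by charge (electrophoretic mobility shift, −2500/−500 V). Duplicates, nonlinear regression fit.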

[5] = biological target: Glycogen synthase kinase-3 beta (Homo sapiens, UniProt P49841); assay: Inhibition of GSK3B at 1 uM
[6] = biological target: Epidermal growth factor receptor (Homo sapiens) (UniProt P00533); assay: Inhibition of EGFR at 1 uM
Epidermal growth factor receptor (Homo sapiens), sequence (P00533 whole entry): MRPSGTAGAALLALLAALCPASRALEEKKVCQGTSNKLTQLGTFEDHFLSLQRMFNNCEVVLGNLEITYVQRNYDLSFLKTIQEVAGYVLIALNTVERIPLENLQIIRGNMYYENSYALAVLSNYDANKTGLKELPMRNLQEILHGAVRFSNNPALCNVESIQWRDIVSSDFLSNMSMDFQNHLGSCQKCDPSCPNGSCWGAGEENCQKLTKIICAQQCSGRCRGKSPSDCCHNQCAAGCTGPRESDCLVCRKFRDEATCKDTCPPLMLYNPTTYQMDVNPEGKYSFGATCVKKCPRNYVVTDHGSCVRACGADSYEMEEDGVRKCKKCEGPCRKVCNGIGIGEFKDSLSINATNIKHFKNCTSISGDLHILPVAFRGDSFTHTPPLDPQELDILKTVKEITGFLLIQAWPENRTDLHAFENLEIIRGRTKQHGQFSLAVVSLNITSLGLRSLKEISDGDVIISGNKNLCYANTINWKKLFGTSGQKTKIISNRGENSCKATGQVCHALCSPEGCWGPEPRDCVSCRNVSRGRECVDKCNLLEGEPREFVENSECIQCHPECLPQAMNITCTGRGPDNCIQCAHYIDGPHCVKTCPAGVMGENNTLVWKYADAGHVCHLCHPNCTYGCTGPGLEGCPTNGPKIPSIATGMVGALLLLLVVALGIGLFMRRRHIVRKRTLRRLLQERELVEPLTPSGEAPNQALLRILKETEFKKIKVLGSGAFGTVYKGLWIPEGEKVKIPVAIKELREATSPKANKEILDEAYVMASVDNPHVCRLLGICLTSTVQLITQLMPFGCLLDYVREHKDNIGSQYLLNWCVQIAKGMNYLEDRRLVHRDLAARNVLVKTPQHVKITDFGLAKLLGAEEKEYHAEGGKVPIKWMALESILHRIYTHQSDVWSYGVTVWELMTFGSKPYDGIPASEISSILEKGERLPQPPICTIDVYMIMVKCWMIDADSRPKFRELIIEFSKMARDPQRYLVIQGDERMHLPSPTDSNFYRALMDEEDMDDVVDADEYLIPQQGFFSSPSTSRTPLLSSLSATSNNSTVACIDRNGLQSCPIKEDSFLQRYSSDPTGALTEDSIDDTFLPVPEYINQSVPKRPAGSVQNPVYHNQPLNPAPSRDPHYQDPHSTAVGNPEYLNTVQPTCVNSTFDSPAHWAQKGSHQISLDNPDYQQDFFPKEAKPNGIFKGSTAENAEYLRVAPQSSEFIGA

Serine/threonine-protein kinase MARK1, sequence (Q9P0L2 whole entry): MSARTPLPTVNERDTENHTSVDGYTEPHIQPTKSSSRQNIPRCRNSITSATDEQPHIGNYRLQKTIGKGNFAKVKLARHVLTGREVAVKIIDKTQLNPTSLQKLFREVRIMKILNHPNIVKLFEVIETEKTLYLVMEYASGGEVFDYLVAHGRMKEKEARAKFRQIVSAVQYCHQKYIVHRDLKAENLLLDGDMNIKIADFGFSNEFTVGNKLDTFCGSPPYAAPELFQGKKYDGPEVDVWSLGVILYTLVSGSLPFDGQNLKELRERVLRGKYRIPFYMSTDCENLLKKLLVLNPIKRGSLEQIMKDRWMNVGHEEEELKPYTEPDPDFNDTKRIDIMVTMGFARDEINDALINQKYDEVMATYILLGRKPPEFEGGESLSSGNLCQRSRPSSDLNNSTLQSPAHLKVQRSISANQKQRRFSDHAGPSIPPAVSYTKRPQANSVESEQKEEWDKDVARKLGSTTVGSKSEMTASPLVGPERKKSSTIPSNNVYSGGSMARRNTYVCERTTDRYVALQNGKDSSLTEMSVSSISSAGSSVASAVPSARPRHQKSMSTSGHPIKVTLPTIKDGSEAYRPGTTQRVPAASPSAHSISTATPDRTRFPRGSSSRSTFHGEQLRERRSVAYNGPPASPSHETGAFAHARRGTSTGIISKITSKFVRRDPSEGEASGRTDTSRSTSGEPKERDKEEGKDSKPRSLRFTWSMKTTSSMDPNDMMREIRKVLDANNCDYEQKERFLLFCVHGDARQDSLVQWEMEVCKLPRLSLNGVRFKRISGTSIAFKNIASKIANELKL
High affinity nerve growth factor receptor, sequence (P04629 33-796 limits assumed): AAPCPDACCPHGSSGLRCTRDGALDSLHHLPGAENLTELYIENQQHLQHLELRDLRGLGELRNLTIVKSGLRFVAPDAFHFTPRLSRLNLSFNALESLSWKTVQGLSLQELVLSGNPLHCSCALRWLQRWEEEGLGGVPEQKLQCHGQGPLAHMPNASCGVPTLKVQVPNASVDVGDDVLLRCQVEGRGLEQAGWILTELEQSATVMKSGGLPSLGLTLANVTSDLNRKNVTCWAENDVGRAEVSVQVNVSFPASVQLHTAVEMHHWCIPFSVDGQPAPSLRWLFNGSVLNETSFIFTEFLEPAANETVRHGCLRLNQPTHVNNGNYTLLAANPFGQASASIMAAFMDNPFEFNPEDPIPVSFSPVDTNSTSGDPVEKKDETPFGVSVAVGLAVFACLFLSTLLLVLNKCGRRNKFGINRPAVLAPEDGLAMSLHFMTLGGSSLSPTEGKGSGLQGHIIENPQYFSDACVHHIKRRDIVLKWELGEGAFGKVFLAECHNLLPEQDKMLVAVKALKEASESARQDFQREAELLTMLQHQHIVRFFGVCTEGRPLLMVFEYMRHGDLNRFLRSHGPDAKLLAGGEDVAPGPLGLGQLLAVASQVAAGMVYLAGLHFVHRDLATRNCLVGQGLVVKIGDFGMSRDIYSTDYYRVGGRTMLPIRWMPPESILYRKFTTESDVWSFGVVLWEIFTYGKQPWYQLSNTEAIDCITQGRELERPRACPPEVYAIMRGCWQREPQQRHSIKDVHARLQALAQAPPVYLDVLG
Glycogen synthase kinase-3 beta, sequence (P49841 whole entry, looked up): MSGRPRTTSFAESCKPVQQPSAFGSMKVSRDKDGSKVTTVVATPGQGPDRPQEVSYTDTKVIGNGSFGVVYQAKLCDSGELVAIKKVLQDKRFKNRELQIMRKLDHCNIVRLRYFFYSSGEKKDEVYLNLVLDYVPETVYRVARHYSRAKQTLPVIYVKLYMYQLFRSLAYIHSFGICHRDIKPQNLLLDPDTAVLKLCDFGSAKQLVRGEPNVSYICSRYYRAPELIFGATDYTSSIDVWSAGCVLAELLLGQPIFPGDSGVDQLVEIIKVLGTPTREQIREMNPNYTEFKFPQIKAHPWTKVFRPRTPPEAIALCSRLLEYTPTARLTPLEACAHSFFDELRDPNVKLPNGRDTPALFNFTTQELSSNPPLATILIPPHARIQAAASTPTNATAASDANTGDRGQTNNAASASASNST

`CC(=O)N1CC[C@@H](Nc2cncc(C(=O)c3cn(C(C)C)c4ncnc(N)c34)n2)[C@H]1c1ccccc1` showed an IC50 [1] of 1300 nM, a Ki [2] of 3900 nM and an inhibition [3] of 59%. It also gave a Ki [4] of 3600 nM, an inhibition [5] of 42% and an inhibition [6] of -2%.
With `CC(=O)N1CC[C@@H](Nc2cncc(C(=O)c3cn(C(C)C)c4ncnc(N)c34)n2)[C@H]1c1ccc(F)cc1` the IC50 [1] was 590 nM, the Ki [2] was 2600 nM and the inhibition [3] was 63%. It also gave a Ki [4] of 10000 nM, an inhibition [5] of 76% and an inhibition [6] of 1%.
`CC(C)n1cc(C(=O)c2cncc(N[C@@H]3CCN(C=O)[C@@H]3c3ccc(F)cc3)n2)c2c(N)ncnc21` gave an IC50 [1] of 110 nM, a Ki [2] of 2800 nM and an inhibition [3] of 74%. It also gave a Ki [4] of 890 nM, an inhibition [5] of 66% and an inhibition [6] of 7%.
